Measurements of several laboratories.
Lines come from different studies, so protocols differ.
Target: Ephrin type-A receptor 8 (EPHA8, Homo sapiens, UniProt P29322)
One construct used (P29322 28-1005): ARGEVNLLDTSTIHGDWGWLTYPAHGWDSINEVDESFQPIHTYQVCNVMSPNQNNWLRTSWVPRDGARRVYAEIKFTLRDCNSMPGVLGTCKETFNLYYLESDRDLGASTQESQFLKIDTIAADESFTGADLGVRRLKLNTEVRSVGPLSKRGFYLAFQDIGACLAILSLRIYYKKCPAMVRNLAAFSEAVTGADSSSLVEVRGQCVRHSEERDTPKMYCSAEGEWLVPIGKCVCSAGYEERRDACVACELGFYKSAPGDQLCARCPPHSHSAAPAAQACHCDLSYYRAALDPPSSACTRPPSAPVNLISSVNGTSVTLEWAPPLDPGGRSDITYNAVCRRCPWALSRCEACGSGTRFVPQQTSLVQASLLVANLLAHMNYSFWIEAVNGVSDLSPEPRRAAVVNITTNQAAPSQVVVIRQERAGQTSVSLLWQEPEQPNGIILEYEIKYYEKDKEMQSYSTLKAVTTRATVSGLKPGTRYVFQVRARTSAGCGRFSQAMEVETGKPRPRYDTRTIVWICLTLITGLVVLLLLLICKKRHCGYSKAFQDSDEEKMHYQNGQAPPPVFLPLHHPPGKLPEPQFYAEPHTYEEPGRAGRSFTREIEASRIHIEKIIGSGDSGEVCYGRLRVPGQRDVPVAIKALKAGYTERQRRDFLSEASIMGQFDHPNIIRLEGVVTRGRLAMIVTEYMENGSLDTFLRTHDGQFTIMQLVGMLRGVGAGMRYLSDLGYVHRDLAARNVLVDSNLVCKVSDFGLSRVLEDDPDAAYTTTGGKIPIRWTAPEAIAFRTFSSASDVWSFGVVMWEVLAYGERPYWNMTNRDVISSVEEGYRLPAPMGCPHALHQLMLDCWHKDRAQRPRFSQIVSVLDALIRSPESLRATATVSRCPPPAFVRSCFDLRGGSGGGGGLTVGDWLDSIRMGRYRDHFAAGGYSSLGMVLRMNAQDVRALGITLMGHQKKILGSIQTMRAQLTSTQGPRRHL

FC(F)(F)Oc1cccc(-c2cnc3ccc(-c4ccncc4)nn23)c1 — remaining binding (cell-free assay; competition with immobilised ligand; 5 µM): 91%
O=C(c1ccc(Nc2nccc(-c3cc4ccccc4s3)n2)cc1)N1CCC(N2CCCC2)CC1 — remaining binding (binding; competition with immobilised ligand; 1 µM): 100%
Nc1c(C(=O)NCc2ccc(C(=O)NCCCC3CCCCC3)cc2)cnn1-c1ccccc1 — remaining binding (cell-free assay; competition with immobilised ligand; 0.1 µM): 100%
F[C@@H]1CCN(c2nccc(-c3cnn4ncccc34)n2)C1 — remaining binding (binding; 1 µM): 92%
O=C(NCCCN1CCOCC1)c1ccc(Nc2ncc(Cl)c(-c3ccc(Cl)s3)n2)cc1 — remaining binding (binding; competition with immobilised ligand; 1 µM): 95%
CN(C)c1ncc(F)c(-c2cnn3ncccc23)n1 — remaining binding (binding; 1 µM): 100%
O=c1nc(-c2ccccn2)sc2ccccc12 — remaining binding (cell-free assay; competition with immobilised ligand; 1 µM): 78%
CC1CCCN1c1nccc(-c2cnn3ncccc23)n1 (centres unmarked) — remaining binding (binding; 1 µM): 100%
COc1ncc2cc3ccccc3nc2c1C#N — remaining binding (cell-free assay; competition with immobilised ligand; 5 µM): 94%
O=C(Nc1c[nH]nc1C(=O)NC1CCNCC1)c1cc(F)cc(F)c1 — remaining binding (binding; competition with immobilised ligand; 1 µM): 100%
CCN1CCN(Cc2ccc(C(=O)Nc3ccc(C)c(Oc4ccc5c(c4)CC(=O)N5)c3)cc2C(F)(F)F)CC1 — remaining binding (binding; competition with immobilised ligand; 1 µM): 82%
CNC(=O)[C@@H]1CC[C@@H](n2c(-c3ccc4cnccc4c3)nc3ccc(C(=O)NCc4cccc(C(N)=O)c4)cc32)C1 — remaining binding (binding; competition with immobilised ligand; 1 µM): 91%
C[C@H](c1ccnc(Nc2nc3ccc(-c4cc(N(C)C)ncn4)cc3[nH]2)c1)N1CCN(C(=O)CC(F)(F)F)CC1 — remaining binding (cell-free assay; competition with immobilised ligand; 0.1 µM): 100%
O=C(c1ccc(Nc2ncc(Cl)c(-c3cc4ccccc4s3)n2)cc1)N1CCC(N2CCCC2)CC1 — remaining binding (binding; competition with immobilised ligand; 1 µM): 83%
CCOCCn1cc(C(=O)Nc2ccc(-n3nc(-c4cccnc4)cc3C(F)(F)F)cn2)ccc1=O — remaining binding (cell-free assay; competition with immobilised ligand; 1 µM): 84%
C[C@@H](c1ccc(-n2cnc3c(N)ncnc32)cc1)N1CCc2nn(C)c(Cc3ccccc3)c2C1=O — remaining binding (binding; competition with immobilised ligand; 0.1 µM): 63%
COc1cc(-c2cn(C3CCc4c(F)cccc4N(CC(F)(F)F)C3=O)nn2)ccc1-n1cnc(C)c1 (centres unmarked) — remaining binding (cell-free assay; competition with immobilised ligand; 1 µM): 100%
Cc1cnn2ncc(-c3ccnc(N(C)C)n3)c2c1 — remaining binding (binding; 1 µM): 99%
C[C@@H]1CN(c2cc(-c3n[nH]c4ccc(OC5(C)CC5)cc34)ncn2)C[C@H](C)O1 — remaining binding (cell-free assay; competition with immobilised ligand; 0.1 µM): 82%
CN(CCCC(F)(F)F)c1nccc(-c2cnn3ncccc23)n1 — remaining binding (binding; 1 µM): 93%
